{"source": "ChEMBL document CHEMBL4350961", "about": "“Discovery of Pyrrolo[3,2- d]pyrimidin-4-one Derivatives as a New Class of Potent and Cell-Active Inhibitors of P300/CBP-Associated Factor Bromodomain” (J Med Chem, 2019)", "key": {"[1]": {"target": "CDK2/Cyclin A2 (Homo sapiens) (UniProt P24941+P20248)", "test": "Inhibition of recombinant full-length human CDK2/cyclinA at 10 uM using histone H1 as substrate measured after 40 mins in presence of [gamma33P]ATP by scintillation counting method", "type": "protein-complex assay"}, "[2]": {"target": "CDK6/cyclin D3 (Homo sapiens) (UniProt P30281+Q00534)", "test": "Inhibition of recombinant full-length human CDK6/cyclin D3 at 10 uM using histone H1 as substrate measured after 40 mins in presence of [gamma33P]ATP by scintillation counting method", "type": "protein-complex assay"}, "[3]": {"target": "Serine/threonine-protein kinase BRSK1 (Homo sapiens) (UniProt Q8TDC3)", "sequence (Q8TDC3 whole entry)": "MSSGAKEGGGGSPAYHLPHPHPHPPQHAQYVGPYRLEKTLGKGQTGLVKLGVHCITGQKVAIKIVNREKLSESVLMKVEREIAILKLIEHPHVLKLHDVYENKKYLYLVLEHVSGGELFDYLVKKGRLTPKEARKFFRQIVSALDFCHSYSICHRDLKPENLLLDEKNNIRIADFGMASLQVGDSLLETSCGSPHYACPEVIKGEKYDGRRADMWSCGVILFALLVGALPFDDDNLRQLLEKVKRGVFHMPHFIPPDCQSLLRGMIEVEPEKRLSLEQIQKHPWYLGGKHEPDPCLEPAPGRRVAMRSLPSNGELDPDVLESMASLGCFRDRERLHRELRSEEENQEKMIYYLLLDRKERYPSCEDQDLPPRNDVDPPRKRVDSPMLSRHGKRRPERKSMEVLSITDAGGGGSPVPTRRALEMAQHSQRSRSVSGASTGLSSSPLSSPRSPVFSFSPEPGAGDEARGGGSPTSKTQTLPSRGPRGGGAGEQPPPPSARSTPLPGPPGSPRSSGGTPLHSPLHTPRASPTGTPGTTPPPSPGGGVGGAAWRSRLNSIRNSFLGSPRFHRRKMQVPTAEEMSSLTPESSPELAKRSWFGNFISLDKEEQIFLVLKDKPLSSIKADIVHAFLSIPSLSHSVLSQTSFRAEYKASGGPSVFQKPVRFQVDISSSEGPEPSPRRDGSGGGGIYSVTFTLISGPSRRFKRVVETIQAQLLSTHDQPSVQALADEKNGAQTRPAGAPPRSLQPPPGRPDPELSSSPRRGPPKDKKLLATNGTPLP", "test": "Inhibition of recombinant human BrSK1 (2 to end residues) at 10 uM using KKKVSRSGLYRSPSMPENLNRPR as substrate measured after 120 mins in presence of [gamma33P]ATP by scintillation counting method"}, "[4]": {"target": "Mitogen-activated protein kinase kinase kinase kinase 1 (Homo sapiens) (UniProt Q92918)", "sequence (Q92918 whole entry, looked up, the tested form may be a part)": "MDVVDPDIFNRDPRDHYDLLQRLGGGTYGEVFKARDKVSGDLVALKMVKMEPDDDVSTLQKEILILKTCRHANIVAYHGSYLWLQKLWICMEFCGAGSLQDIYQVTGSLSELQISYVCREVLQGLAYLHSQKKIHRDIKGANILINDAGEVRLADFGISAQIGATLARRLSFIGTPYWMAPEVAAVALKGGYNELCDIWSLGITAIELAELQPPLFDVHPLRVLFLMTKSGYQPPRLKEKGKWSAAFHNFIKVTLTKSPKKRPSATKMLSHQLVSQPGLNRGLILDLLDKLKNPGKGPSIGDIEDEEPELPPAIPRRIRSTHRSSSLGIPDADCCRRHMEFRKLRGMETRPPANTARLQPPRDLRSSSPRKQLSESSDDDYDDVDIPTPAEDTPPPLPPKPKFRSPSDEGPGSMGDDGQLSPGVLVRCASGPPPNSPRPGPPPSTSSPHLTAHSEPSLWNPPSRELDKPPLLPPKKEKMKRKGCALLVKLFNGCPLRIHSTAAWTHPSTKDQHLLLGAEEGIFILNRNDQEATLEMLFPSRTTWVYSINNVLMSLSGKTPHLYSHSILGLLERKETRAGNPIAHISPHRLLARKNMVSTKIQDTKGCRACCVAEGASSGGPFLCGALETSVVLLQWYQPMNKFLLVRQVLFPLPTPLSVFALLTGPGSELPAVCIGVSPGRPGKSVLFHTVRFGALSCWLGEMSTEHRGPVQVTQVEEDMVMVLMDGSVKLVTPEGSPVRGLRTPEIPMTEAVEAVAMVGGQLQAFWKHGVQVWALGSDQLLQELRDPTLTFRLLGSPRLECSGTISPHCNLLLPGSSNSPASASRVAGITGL", "test": "Inhibition of recombinant human HPK1 (1 to 346 residues) at 10 uM using myelin basic protein as substrate measured after 40 mins in presence of [gamma33P]ATP by scintillation counting method"}, "[5]": {"target": "Cyclin-dependent kinase-like 3 (Homo sapiens) (UniProt Q8IVW4)", "test": "Inhibition of recombinant human full-length CDKL3 (1 to 303 residues) at 10 uM using RRRFRPASPLRGP as substrate measured after 120 mins in presence of [gamma33P]ATP by scintillation counting method"}, "[6]": {"target": "Calcium/calmodulin-dependent protein kinase type IV (Homo sapiens) (UniProt Q16566)", "sequence (Q16566 whole entry)": "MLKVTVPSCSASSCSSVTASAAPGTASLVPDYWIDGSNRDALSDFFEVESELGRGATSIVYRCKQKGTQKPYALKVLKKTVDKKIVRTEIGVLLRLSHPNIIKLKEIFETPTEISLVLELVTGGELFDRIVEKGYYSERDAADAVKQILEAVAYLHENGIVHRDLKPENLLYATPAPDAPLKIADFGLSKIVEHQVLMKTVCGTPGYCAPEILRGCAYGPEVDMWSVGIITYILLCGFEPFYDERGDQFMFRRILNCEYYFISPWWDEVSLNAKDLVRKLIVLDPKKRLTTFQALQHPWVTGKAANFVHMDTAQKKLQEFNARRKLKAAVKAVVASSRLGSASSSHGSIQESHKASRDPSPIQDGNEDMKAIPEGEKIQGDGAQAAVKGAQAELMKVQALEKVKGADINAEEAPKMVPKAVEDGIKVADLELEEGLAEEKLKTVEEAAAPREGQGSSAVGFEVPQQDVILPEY", "test": "Inhibition of recombinant full-length human CaMK4 at 10 uM using calmodulin as substrate measured after 40 mins in presence of [gamma33P]ATP by scintillation counting method"}, "[7]": {"test": "AUC (0 to t) in Sprague-Dawley rat at 10 mg/kg, po administered via gavage by LC-MS/MS analysis", "type": "ADME, organism-based", "settings": "in vivo", "in_short": "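Serial jugular blood samples taken at designated times and spun to plasma at 4 ℃. Plasma mixed with acetonitrile holding internal standard, then LC-MS/MS. Parameters from noncompartmental fitting.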"}, "[8]": {"tested_on": "Hepatocyte growth factor receptor (Homo sapiens), P08581 [D1228N]", "test": "Inhibition of recombinant human MET A1209G/V1290L/D1246N mutant (974 to end residues) at 10 uM using KKKGQEEEYVFIE as substrate measured after 40 mins in presence of [gamma33P]ATP by scintillation counting method"}, "[9]": {"target": "Tyrosine-protein kinase ABL2 (Homo sapiens) (UniProt P42684)", "test": "Inhibition of recombinant human ARG (38 to end residues) at 10 uM using EAIYAAPFAKKK as substrate measured after 40 mins in presence of [gamma33P]ATP by scintillation counting method"}, "[10]": {"target": "Tyrosine-protein kinase ITK/TSK (Homo sapiens) (UniProt Q08881)", "test": "Inhibition of recombinant human ITK (352 to 617 residues) at 10 uM using myelin basic protein as substrate measured after 40 mins in presence of [gamma33P]ATP by scintillation counting method"}, "Homo sapiens [11]": {"species": "Homo sapiens", "test": "Inhibition of recombinant human DDR1 V833L mutant (492 to end residues) at 10 uM using KKKSPGEYVNIEFG as substrate measured after 40 mins in presence of [gamma33P]ATP by scintillation counting method"}, "[12]": {"target": "Tyrosine-protein kinase Fyn (Homo sapiens) (UniProt P06241)", "test": "Inhibition of recombinant full-length human FYN at 10 uM using Cdc2 peptide as substrate measured after 40 mins in presence of [gamma33P]ATP by scintillation counting method"}, "[13]": {"target": "Ribosomal protein S6 kinase alpha-3 (Homo sapiens) (UniProt P51812)", "sequence (P51812 whole entry)": "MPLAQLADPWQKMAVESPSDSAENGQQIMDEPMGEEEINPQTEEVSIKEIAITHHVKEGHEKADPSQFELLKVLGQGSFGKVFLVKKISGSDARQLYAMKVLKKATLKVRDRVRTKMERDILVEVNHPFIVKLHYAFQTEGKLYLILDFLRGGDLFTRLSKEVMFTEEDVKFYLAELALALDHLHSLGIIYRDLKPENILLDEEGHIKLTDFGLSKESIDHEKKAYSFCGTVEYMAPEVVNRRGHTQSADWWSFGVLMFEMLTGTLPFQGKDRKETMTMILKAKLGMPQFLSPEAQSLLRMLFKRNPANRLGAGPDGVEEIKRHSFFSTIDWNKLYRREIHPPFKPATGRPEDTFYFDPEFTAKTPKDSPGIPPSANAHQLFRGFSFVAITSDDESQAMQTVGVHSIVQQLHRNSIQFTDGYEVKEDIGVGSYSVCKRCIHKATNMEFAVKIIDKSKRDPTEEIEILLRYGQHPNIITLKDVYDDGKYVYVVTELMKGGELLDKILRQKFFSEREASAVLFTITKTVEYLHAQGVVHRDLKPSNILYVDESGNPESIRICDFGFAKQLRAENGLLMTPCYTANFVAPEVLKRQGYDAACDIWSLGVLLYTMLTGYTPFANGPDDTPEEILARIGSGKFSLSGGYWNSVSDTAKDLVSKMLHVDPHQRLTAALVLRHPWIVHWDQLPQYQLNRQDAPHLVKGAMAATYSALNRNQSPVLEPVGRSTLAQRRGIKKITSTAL", "test": "Inhibition of human Rsk2 (2 to end residues) using KKKNRTLSVA as substrate measured after 40 mins in presence of [gamma33P]ATP by scintillation counting method", "in_short": "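Kinase panel of 422 kinases screened by Eurofins KinaseProfiler at a single test-compound concentration of 10 µM.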"}, "[14]": {"tested_on": "Epidermal growth factor receptor (Homo sapiens), P00533 [T790M]", "test": "Inhibition of recombinant human EGFR T790M mutant (696 to end residues) at 10 uM using GGMEDIYFEFMGGKKK as substrate measured after 40 mins in presence of [gamma33P]ATP by scintillation counting method"}, "[15]": {"target": "Insulin receptor (Homo sapiens) (UniProt P06213)", "test": "Inhibition of recombinant human IR (1005 to 1310 residues) at 10 uM using KKSRGDYMTMQIG as substrate measured after 40 mins in presence of [gamma33P]ATP by scintillation counting method"}, "[16]": {"target": "Dual specificity mitogen-activated protein kinase kinase 2 (Homo sapiens) (UniProt P36507)", "sequence (P36507 whole entry)": "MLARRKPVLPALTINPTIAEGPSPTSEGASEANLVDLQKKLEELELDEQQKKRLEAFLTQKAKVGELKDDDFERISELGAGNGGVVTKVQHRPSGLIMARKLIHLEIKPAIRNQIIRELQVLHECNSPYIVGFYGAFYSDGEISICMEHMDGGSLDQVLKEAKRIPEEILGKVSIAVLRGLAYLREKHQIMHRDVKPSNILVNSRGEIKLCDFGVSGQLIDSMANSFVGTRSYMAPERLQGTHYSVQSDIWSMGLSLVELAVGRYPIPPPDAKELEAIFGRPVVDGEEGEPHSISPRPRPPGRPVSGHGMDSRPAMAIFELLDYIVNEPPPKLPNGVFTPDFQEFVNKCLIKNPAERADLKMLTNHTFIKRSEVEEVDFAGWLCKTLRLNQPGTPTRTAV", "test": "Inhibition of recombinant full-length human MEK2 at 10 uM using MBP as substrate measured after 40 mins in presence of [gamma33P]ATP by scintillation counting method"}, "[17]": {"target": "Transcription initiation factor TFIID subunit 1-like (Homo sapiens) (UniProt Q8IZX4)", "test": "Inhibition of human TAF1L (1428 to end residues) using RRRFRPASPLRGPPK as substrate measured after 120 mins in presence of [gamma33P]ATP by scintillation counting method"}, "[18]": {"target": "Epidermal growth factor receptor (Homo sapiens) (UniProt P00533)", "test": "Inhibition of recombinant human EGFR (696 to end residues) at 10 uM using poly(Glu, Tyr) 4:1 as substrate measured after 40 mins in presence of [gamma33P]ATP by scintillation counting method"}, "[19]": {"target": "Ribosomal protein S6 kinase alpha-2 (Homo sapiens) (UniProt Q15349)", "test": "Inhibition of recombinant full-length human Rsk3 at 10 uM using KKKNRTLSVA as substrate measured after 40 mins in presence of [gamma33P]ATP by scintillation counting method"}, "[20]": {"target": "BDNF/NT-3 growth factors receptor (Homo sapiens) (UniProt Q16620)", "sequence (Q16620 32-822 limits assumed)": "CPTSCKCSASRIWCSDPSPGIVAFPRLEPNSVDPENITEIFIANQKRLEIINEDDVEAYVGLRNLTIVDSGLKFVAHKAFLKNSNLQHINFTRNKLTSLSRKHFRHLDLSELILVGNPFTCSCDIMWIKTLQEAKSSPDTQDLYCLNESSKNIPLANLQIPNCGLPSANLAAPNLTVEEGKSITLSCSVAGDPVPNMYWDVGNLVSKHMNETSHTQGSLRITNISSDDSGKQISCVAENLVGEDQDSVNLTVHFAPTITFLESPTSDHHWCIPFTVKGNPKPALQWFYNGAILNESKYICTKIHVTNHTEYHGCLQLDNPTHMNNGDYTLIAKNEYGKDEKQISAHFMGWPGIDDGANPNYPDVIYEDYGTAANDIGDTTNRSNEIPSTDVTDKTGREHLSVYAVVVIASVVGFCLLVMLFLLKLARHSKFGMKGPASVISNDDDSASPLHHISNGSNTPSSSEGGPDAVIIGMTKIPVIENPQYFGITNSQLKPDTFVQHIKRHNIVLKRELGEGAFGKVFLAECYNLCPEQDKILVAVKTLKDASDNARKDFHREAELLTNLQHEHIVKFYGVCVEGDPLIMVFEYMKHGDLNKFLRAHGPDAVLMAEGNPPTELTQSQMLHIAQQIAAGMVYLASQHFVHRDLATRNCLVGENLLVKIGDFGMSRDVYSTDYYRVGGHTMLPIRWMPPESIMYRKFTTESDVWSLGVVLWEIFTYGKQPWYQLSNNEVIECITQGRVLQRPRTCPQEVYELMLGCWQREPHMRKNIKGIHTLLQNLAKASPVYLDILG", "test": "Inhibition of human TrkB (455 to end residues) using poly(Glu, Tyr) 4:1 as substrate measured after 40 mins in presence of [gamma33P]ATP by scintillation counting method"}, "Homo sapiens [21]": {"species": "Homo sapiens", "test": "Inhibition of recombinant human Flt4 V1128L/H1146R mutant (800 to end residues) at 10 uM using GGEEEEYFELVKKKK as substrate measured after 40 mins in presence of [gamma33P]ATP by scintillation counting method"}, "[22]": {"target": "CDK4/Cyclin D3 (Homo sapiens) (UniProt P11802+P30281)", "test": "Inhibition of recombinant full-length human CDK4/cyclinD3 at 10 uM using Rb fragment as substrate measured after 40 mins in presence of [gamma33P]ATP by scintillation counting method", "type": "protein-complex assay"}, "[23]": {"target": "Activin receptor type-1-like (Homo sapiens) (UniProt P37023)", "sequence (P37023 whole entry)": "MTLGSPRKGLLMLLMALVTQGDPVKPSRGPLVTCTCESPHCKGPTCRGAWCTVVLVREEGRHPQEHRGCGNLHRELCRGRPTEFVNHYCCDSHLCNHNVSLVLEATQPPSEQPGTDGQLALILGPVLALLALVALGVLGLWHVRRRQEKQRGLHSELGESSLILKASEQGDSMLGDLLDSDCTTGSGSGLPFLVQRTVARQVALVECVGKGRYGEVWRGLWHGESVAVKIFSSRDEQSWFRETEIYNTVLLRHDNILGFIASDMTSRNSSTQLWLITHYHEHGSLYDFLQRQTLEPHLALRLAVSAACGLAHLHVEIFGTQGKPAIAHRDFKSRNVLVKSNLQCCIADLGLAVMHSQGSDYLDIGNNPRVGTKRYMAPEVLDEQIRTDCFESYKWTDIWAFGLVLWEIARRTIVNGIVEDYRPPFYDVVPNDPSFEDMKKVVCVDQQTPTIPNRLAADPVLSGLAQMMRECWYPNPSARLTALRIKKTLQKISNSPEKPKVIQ", "test": "Inhibition of recombinant human ALK1 (142 to end residues) at 10 uM using casein as substrate measured after 40 mins in presence of [gamma33P]ATP by scintillation counting method"}, "[24]": {"target": "Serine/threonine-protein kinase 32C (Homo sapiens) (UniProt Q86UX6)", "sequence (Q86UX6 whole entry)": "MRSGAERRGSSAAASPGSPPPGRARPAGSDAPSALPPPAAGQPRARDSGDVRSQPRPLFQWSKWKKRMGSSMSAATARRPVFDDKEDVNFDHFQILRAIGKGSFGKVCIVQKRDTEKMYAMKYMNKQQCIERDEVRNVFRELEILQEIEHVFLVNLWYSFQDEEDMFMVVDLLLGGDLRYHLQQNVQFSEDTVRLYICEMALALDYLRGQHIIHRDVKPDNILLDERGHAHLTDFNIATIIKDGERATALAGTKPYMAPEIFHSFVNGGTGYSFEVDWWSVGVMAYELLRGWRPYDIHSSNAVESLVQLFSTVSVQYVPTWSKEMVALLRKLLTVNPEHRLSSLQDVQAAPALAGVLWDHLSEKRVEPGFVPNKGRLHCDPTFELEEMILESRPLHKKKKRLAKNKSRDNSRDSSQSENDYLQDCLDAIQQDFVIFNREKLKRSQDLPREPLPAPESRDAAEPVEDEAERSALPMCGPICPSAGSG", "test": "Inhibition of recombinant full-length human STK32C at 10 uM using casein as substrate measured after 120 mins in presence of [gamma33P]ATP by scintillation counting method"}}, "note": "Active and inactive are the calls of the source. The calls are words filed in the database; no cut-off is given here."}
{"smiles": "CN1C[C@H](Nc2nc3cc[nH]c3c(=O)n2C)C[C@H](c2ccc3c(c2)OCCO3)C1", "values": [{"measurement": "inhibition", "setting": "[1]", "value": "inactive"}, {"measurement": "inhibition", "setting": "[2]", "value": "inactive"}, {"measurement": "inhibition", "setting": "[3]", "value": "inactive"}, {"measurement": "inhibition", "setting": "[4]", "value": "inactive"}, {"measurement": "inhibition", "setting": "[5]", "value": "inactive"}, {"measurement": "inhibition", "setting": "[6]", "value": "inactive"}, {"measurement": "AUC(0-t)", "setting": "[7]", "value": 2480, "unit": "ng·h/mL"}, {"measurement": "inhibition", "setting": "[8]", "value": "inactive"}, {"measurement": "inhibition", "setting": "[9]", "value": "inactive"}, {"measurement": "inhibition", "setting": "[10]", "value": "inactive"}, {"measurement": "inhibition", "setting": "Homo sapiens [11]", "value": "inactive"}, {"measurement": "inhibition", "setting": "[12]", "value": "inactive"}, {"measurement": "inhibition", "setting": "[13]", "value": "inactive"}, {"measurement": "inhibition", "setting": "[14]", "value": "inactive"}, {"measurement": "inhibition", "setting": "[15]", "value": "inactive"}, {"measurement": "inhibition", "setting": "[16]", "value": "inactive"}, {"measurement": "inhibition", "setting": "[17]", "value": "inactive"}, {"measurement": "inhibition", "setting": "[18]", "value": "inactive"}, {"measurement": "inhibition", "setting": "[19]", "value": "inactive"}, {"measurement": "inhibition", "setting": "[20]", "value": "inactive"}, {"measurement": "inhibition", "setting": "Homo sapiens [21]", "value": "inactive"}, {"measurement": "inhibition", "setting": "[22]", "value": "inactive"}, {"measurement": "inhibition", "setting": "[23]", "value": "inactive"}, {"measurement": "inhibition", "setting": "[24]", "value": "inactive"}]}
